The results in this text go back to ChEMBL document CHEMBL1152560, “Substituted 2-arylbenzothiazoles as kinase inhibitors: hit-to-lead optimization” (Bioorg Med Chem, 2009).

Experiment [1] deals with Death-associated protein kinase 2 (Homo sapiens) (UniProt Q9UIK4). Kind of experiment: Residual activity of DAPK2 at 10 uM by microplate scintillation counting.
The target of experiment [2] is Mitogen-activated protein kinase kinase kinase kinase 4 (Homo sapiens) (UniProt O95819). The experiment in a line: Residual activity of MAP4K4 at 0.1 uM by microplate scintillation counting.
Experiment [3] concerns the target T1, Ephrin type-A receptor 1 (Homo sapiens) (UniProt P21709).
T1 sequence (whole entry): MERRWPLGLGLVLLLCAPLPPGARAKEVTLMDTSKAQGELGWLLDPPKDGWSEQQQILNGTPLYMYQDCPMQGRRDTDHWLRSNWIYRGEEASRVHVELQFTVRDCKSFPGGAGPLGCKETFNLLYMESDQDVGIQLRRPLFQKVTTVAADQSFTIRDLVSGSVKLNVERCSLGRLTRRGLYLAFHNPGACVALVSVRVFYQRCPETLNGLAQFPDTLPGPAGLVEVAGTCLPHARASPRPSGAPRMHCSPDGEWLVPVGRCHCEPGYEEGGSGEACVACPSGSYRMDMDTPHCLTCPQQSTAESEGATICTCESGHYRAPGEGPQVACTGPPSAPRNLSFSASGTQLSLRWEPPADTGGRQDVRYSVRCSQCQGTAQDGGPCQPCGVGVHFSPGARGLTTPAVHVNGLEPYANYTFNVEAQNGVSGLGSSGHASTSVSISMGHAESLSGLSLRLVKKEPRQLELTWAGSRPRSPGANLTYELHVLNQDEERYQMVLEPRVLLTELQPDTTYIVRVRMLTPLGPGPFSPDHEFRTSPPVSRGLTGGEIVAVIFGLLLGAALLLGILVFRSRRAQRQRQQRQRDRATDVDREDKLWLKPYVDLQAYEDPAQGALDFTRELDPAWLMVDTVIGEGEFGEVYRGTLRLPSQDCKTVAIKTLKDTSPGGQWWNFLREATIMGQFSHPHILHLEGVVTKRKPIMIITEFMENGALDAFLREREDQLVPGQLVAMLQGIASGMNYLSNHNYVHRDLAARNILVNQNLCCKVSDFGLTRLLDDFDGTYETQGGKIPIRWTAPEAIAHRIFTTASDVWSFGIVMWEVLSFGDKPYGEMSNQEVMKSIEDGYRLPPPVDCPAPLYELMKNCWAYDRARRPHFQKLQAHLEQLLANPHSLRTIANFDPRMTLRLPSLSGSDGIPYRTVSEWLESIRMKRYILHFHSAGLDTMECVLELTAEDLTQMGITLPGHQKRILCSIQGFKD
Kind of experiment: Residual activity of EPHA1 at 10 uM by microplate scintillation counting.

Experiment [4] concerns Fibroblast growth factor receptor 1 (Homo sapiens), P11362 [V561M]. The experiment in a line: Residual activity of FGFR1 V561M mutant at 1 uM by microplate scintillation counting.
Experiment [5] deals with Serine/threonine-protein kinase WNK3 (Homo sapiens) (UniProt Q9BYP7). Kind of experiment: Residual activity of WNK3 at 10 uM by microplate scintillation counting.
Experiment [6] addresses Epidermal growth factor receptor (Homo sapiens, UniProt P00533). Kind of experiment: Inhibition of EGFR in human HCT116 cells by cellular phosphorylation assay.
Experiment [7] concerns the target Tyrosine-protein kinase Blk (Homo sapiens) (UniProt P51451). Kind of experiment: Residual activity of BLK at 0.1 uM by microplate scintillation counting.
Experiment [8] has as its target Serine/threonine-protein kinase MARK2 (Homo sapiens) (UniProt Q7KZI7). Kind of experiment: Residual activity of MARK2 at 1 uM by microplate scintillation counting.
The target in experiment [9] is Protein-tyrosine kinase 6 (Homo sapiens) (UniProt Q13882). Kind of experiment: Residual activity of BRK at 0.1 uM by microplate scintillation counting.
The target in experiment [10] is T2, Serine/threonine-protein kinase 3 (Homo sapiens) (UniProt Q13188).
T2 sequence (whole entry): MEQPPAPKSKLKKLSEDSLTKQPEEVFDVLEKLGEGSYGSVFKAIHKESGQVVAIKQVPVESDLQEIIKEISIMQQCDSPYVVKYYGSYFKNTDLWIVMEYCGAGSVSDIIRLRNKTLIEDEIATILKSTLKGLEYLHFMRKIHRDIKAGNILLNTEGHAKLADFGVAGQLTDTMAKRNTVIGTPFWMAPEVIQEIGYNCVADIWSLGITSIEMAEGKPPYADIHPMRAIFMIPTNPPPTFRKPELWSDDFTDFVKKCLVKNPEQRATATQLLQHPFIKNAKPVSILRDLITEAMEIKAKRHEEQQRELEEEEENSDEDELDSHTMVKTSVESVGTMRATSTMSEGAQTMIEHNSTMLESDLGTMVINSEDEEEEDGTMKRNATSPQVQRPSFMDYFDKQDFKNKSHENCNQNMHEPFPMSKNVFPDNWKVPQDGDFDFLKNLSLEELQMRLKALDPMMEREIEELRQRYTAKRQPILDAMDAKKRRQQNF
The experiment in a line: Residual activity of MST2 at 0.1 uM by microplate scintillation counting.

The target in experiment [11] is Serine/threonine-protein kinase Nek7 (Homo sapiens) (UniProt Q8TDX7). Kind of experiment: Residual activity of NEK7 at 10 uM by microplate scintillation counting.
Experiment [12] deals with Proto-oncogene tyrosine-protein kinase receptor Ret (Homo sapiens) (UniProt P07949). Kind of experiment: Residual activity of RET at 10 uM by microplate scintillation counting.
Experiment [13] addresses T3, Serine/threonine-protein kinase VRK1 (Homo sapiens) (UniProt Q99986).
T3 sequence (whole entry): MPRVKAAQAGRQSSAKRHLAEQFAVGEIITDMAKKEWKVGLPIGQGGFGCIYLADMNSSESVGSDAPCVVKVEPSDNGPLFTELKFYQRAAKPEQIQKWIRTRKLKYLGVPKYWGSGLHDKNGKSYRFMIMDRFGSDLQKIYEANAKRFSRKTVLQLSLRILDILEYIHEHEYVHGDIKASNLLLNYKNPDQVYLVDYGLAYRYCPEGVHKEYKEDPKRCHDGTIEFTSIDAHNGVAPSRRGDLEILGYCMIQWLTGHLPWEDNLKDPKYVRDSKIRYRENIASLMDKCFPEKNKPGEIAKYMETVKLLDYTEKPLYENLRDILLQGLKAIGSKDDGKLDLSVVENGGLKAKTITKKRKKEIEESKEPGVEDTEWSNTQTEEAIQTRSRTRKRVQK
Kind of experiment: Residual activity of VRK1 at 1 uM by microplate scintillation counting.

Experiment [14] deals with Platelet-derived growth factor receptor beta (Homo sapiens, UniProt P09619). The experiment in a line: Inhibition of PDGFRbeta in human HCT116 cells by cellular phosphorylation assay. Type of experiment: cell-based, HCT-116. The gist of the method: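 Cells expressing PDGFRβ were treated with compound, then stimulated to give maximal autophosphorylation in controls. Cells were lysed, and receptor phosphorylation was quantified by sandwich ELISA with a receptor-specific capture antibody and an anti-phosphotyrosine antibody. EC50 from a sigmoidal curve relative to the stimulated high control. Nine concentrations, 1 nM–10 μM in half-log steps, each in duplicate.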

Bounds are passed on as bounds.

Sequence of Protein-tyrosine kinase 6 (Homo sapiens) (Q13882 whole entry, looked up): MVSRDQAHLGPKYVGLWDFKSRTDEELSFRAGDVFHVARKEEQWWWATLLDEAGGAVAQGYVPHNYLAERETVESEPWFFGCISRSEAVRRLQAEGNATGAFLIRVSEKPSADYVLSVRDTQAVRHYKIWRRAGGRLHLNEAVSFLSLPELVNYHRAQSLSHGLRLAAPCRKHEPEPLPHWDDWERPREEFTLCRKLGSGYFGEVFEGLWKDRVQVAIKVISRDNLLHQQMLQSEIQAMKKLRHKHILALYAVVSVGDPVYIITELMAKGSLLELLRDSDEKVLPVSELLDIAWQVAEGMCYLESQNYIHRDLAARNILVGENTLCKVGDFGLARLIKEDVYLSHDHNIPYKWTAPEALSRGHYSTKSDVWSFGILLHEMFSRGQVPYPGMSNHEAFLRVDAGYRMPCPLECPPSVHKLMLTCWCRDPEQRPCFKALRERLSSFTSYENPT
Sequence of Fibroblast growth factor receptor 1 (Homo sapiens), P11362 [V561M] (P11362 whole entry V561M): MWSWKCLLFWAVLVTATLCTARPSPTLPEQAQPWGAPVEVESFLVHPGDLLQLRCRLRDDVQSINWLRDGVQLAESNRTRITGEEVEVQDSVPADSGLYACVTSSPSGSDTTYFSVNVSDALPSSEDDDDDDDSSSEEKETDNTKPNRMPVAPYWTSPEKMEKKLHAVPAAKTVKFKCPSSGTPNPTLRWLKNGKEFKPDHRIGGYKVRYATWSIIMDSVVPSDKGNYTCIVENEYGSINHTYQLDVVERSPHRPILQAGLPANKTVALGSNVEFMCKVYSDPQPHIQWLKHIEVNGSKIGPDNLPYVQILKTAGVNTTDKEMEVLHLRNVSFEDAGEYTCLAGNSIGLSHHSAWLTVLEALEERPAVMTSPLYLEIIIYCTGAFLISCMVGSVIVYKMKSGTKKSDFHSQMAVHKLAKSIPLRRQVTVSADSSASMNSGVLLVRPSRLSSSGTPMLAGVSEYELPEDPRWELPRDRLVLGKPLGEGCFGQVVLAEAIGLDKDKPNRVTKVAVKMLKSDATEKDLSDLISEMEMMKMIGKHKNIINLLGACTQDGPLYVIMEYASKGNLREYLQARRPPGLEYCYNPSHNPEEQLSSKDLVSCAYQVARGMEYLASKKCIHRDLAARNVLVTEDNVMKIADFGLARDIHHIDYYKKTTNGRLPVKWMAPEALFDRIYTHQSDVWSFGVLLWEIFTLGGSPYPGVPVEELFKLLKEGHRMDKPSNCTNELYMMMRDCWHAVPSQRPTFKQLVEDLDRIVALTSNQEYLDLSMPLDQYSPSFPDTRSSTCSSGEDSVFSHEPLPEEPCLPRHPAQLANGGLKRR
Sequence of Death-associated protein kinase 2 (Homo sapiens) (Q9UIK4 whole entry, looked up): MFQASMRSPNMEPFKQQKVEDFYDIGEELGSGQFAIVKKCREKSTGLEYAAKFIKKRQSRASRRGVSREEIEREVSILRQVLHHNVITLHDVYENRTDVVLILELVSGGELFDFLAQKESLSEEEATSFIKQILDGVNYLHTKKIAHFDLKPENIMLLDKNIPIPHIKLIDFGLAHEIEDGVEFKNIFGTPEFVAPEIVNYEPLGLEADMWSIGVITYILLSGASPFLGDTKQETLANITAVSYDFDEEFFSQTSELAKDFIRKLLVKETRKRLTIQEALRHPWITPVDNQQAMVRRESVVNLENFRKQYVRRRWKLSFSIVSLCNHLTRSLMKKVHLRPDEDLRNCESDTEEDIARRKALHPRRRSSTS
Sequence of Serine/threonine-protein kinase WNK3 (Homo sapiens) (Q9BYP7 whole entry): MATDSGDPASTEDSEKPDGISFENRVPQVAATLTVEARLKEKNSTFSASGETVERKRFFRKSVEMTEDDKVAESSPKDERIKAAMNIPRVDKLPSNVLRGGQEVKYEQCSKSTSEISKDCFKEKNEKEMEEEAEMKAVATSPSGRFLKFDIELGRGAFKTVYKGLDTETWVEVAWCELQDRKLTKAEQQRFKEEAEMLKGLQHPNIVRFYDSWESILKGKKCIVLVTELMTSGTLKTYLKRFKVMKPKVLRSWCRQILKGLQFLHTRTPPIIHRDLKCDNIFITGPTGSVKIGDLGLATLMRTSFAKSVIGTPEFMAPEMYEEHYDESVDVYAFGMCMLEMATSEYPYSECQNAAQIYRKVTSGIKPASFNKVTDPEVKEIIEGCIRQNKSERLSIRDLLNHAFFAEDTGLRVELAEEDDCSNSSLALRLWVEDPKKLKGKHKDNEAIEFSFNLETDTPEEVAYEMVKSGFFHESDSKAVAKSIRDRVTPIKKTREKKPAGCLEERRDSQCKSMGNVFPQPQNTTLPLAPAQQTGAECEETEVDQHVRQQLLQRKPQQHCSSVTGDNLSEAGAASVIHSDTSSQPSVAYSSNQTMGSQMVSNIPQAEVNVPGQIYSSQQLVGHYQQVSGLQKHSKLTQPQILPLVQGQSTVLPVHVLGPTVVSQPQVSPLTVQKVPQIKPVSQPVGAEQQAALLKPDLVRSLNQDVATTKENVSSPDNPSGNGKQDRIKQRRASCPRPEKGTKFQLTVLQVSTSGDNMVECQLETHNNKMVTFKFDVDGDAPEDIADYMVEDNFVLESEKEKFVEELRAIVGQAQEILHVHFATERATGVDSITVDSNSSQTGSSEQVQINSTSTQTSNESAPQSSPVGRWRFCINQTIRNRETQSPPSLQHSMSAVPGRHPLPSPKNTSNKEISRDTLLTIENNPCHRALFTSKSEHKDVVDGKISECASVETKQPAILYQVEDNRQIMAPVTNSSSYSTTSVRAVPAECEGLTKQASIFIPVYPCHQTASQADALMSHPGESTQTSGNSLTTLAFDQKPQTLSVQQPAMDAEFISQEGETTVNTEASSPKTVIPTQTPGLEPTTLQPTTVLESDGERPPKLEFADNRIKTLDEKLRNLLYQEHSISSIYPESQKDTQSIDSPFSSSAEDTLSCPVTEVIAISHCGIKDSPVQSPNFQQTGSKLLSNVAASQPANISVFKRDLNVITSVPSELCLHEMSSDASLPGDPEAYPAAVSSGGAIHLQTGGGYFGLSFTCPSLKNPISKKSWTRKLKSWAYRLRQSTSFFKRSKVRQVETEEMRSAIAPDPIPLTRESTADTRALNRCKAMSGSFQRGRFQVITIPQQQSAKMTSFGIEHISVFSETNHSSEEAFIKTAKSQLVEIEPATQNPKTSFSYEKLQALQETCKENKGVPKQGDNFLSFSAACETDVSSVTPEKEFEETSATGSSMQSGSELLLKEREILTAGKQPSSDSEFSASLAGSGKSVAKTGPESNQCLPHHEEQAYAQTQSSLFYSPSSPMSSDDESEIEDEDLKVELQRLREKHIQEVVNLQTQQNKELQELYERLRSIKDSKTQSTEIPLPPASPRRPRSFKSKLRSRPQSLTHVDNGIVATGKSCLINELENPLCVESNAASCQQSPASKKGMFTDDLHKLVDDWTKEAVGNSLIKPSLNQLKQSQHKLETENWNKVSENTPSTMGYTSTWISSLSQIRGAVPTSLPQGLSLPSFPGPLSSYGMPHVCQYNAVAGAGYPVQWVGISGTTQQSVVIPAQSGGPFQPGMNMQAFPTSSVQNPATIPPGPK
Sequence of Serine/threonine-protein kinase MARK2 (Homo sapiens) (Q7KZI7 whole entry): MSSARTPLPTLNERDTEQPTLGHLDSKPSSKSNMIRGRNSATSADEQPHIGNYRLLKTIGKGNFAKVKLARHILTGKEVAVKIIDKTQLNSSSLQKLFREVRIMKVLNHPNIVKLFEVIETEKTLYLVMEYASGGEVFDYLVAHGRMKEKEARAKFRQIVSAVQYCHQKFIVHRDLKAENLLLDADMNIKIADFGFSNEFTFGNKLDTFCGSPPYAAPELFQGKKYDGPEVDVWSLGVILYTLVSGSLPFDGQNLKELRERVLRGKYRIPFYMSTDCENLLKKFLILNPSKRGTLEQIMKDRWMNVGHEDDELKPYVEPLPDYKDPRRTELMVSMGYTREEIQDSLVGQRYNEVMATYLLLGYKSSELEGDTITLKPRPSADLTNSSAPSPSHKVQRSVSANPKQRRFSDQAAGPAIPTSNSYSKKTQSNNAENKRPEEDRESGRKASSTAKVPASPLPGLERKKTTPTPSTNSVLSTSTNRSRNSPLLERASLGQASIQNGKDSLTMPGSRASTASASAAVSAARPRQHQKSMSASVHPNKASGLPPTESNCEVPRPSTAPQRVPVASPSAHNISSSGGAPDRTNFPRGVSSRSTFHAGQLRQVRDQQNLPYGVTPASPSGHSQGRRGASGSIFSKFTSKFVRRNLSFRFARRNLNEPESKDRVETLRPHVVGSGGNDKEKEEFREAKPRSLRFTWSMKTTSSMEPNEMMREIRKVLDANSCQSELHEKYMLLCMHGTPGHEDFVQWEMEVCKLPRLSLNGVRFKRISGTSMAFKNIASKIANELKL
Sequence of Serine/threonine-protein kinase Nek7 (Homo sapiens) (Q8TDX7 whole entry, looked up): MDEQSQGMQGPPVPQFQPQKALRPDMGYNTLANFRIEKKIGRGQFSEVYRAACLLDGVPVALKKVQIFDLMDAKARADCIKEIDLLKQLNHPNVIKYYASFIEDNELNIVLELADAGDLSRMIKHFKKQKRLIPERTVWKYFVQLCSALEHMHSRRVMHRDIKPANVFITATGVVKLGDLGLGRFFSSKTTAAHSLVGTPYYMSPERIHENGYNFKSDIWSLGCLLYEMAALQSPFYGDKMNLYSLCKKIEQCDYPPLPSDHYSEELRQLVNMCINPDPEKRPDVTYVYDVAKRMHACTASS
Sequence of Tyrosine-protein kinase Blk (Homo sapiens) (P51451 2-505 limits assumed): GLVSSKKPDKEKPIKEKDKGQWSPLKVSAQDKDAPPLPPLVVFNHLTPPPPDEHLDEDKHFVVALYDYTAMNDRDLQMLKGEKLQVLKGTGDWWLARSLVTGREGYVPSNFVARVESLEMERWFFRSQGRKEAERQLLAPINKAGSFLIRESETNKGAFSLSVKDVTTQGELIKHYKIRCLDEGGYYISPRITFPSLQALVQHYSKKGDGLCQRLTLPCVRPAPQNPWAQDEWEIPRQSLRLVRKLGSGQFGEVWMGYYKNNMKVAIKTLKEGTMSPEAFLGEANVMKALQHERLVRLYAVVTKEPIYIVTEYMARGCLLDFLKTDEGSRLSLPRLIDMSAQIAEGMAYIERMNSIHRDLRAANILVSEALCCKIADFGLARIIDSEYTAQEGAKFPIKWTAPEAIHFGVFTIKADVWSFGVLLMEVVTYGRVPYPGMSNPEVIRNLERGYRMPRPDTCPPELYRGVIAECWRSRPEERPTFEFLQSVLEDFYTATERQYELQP

`COc1cc2c(Oc3ccc(-c4nc5ccccc5s4)cc3F)ncnc2cc1OCCCN1CCN(C)CC1`: the residual activity stood at 16% in [1]; 83% in experiment [2]; 79% in experiment [3]; 93% in experiment [4]; 39% in [5]; 89% in [7]. Further, the residual activity in experiment [8] came out at 87%; in [9] it was 35%; in experiment [10] it was 92%; in experiment [11], 239%; in experiment [12], 5%; in [13], 98%. The EC50 (as a rule, the concentration giving half of the maximal effect) in [6] was > 10000 nM.
`COc1cc2c(Oc3ccc(-c4nc5ccccc5s4)cc3)ncnc2cc1OCCCN1CCN(C)CC1`: the residual activity in experiment [1] worked out at 15%; in experiment [2], 85%; in experiment [3], 169%; in experiment [4], 103%; in experiment [5], 23%; in experiment [7] it was 90%. In addition, the residual activity in experiment [8] stood at 74%; in experiment [9], 65%; in experiment [10] it was 90%; in [11] it was 254%; in experiment [12], 13%; in experiment [13], 103%. The EC50 in experiment [14] turned out to be 170 nM.
For the molecule `COc1cc2c(Oc3ccc(-c4nc5ccccc5s4)cc3)ncnc2cc1OCCCN1CCCC1`, the residual activity in experiment [1] is 20%; in experiment [2], 86%; in experiment [3], 199%; in experiment [4] it was 102%; in experiment [5], 21%; in [7], 97%. The residual activity in experiment [8] was 86%; in experiment [9] it was 57%; in experiment [10], 82%; in [11], 224%; in experiment [12], 21%; in experiment [13] it was 95%. For the same molecule, the midpoint of the response in experiment [14], the EC50, lay at 2000 nM.
